Shown are actives, neighbours in structure and some others; about 2.3% of the full set was active somewhere.
TRPC4 inh: TRPC4 (mouse) channel inhibition; Q9QUQ5; HEK293 TRPC4beta/mu-opioid, DAMGO-evoked Fluo4 calcium flux; stronger effect = lower value; B-score at 10 µM; actives 0.39% (n = 300,000); AID 2247;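 active = B-score over 3 SD under the library average, no early fluorescence shift, positive overall ratio signal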
Target sequence (Q9QUQ5 whole entry, looked up): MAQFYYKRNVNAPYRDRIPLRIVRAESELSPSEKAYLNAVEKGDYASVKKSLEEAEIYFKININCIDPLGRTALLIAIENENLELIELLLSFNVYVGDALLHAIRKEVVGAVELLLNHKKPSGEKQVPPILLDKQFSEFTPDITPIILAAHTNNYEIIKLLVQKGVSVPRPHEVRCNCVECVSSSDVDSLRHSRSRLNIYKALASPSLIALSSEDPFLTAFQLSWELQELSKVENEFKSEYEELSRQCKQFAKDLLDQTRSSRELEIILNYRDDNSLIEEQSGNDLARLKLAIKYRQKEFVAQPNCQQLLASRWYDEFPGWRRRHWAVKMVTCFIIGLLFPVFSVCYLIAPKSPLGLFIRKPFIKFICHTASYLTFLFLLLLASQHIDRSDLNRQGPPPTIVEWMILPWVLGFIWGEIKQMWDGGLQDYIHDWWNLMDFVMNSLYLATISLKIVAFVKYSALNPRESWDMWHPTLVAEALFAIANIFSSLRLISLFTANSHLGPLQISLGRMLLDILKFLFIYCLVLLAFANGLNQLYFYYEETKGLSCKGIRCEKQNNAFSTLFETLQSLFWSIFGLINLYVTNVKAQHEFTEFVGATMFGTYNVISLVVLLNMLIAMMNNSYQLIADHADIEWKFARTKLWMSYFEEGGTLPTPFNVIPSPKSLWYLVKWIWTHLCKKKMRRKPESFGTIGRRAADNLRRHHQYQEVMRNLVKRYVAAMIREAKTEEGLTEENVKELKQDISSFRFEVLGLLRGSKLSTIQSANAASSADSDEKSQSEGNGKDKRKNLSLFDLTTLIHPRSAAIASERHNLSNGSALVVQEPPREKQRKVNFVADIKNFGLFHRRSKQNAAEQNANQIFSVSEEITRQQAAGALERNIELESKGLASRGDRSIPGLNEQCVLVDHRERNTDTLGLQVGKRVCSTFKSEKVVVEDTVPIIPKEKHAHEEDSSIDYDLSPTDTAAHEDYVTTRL
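material = TRPC4beta/mu-opioid receptor HEK293 cell line | probe or stimulus = sequential submaximal and maximal DAMGO stimulation | compound dosing = one concentration per compound | measured by = Fluo4 Ca2+ flux fluorescence | evaluation = integrated fluorescence ratio relative to baseline, converted to per-well B score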
TRPC6 activator: activates the mouse TRPC6 cation channel | Q61143 | HEK293-TRPC6 membrane potential dye fluorescence; stronger effect = higher value | B-score at 10 µM | actives 0.13% (n = 310,000) | AID 2550;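 active = B-score of the integrated fluorescence ratio above library mean plus 3 SD, and starting fluorescence ratio within library mean plus 5 SD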;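 also: higher score means more depolarization so channel activation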
TRPC4 potent: allosterically enhances the mouse TRPC4 cation channel; Q9QUQ5; HEK293 TRPC4beta/mu-opioid, DAMGO EC20, Fluo-4 Ca2+ flux; stronger effect = higher value; B-score at 10 µM; actives 0.42% (n = 310,000); AID 2227;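 active = B-score of calcium response area above 5 SD of library B-scores, with initial fluorescence ratio within 5 SD of library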
TRPC6 inh: mouse TRPC6 channel inhibition; Q61143; HEK293-TRPC6, membrane potential dye, ACh-evoked depolarization; stronger effect = lower value; B-score at 10 µM; actives 1.1% (n = 310,000);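 active = B-score under library mean minus 3 SD, initial fluorescence not abnormally high, positive integrated signal ratio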;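 also: B-score derived from integrated fluorescence ratio over the kinetic read; more negative B-score means stronger inhibition of depolarization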
TRPC4 act: opens the mouse TRPC4 cation channel; Q9QUQ5; HEK293 TRPC4beta/mu-opioid, Fluo4 calcium fluorescence; stronger effect = higher value; B-score at 10 µM; actives 0.49% (n = 310,000); AID 2237;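 active = B-score above 5 SD of library B-scores, and initial fluorescence ratio not above library mean plus 5 SD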;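 also: positive B-score marks a calcium rise read as TRPC4 activation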
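Assay system: HEK293 stable line with TRPC4beta plus mu-opioid receptor. Times: dye 45 min RT, read 110 s. Measured by: kinetic Fluo4 calcium fluorescence. Measure: B score of integrated ratio. Controls: assay buffer as low control, maximal DAMGO as high control.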
Hits are given with their value; . = inactive.

SMILES | TRPC4 inh | TRPC6 activator | TRPC4 potent | TRPC6 inh | TRPC4 act
S=C(NCCN1CCOCC1)N1CCN(c2cccc(Cl)c2)CC1 | . | . | . | . | .
CCn1c(N2CCN(C(=O)Nc3ccc(F)cc3)CC2)nc2ccccc21 | . | . | . | . | 118
CN(CCc1ccccn1)C1CC(=O)N(c2ccc(Cl)cc2)C1=O (centres undefined) | . | . | . | . | 148
COc1ccc(-c2nc3ccccn3c2NCc2ccc3c(c2)OCO3)cc1 | . | . | . | -5.3 | .
CN1CCC(=C2c3ccccc3CCc3sccc32)CC1 | . | . | . | -6.7 | .
O=C(c1ccco1)N1CCN(S(=O)(=O)c2cccc(Cl)c2)CC1 | . | . | . | . | .
COc1ccc(CN2CCC(C(=O)Nc3ccc(Oc4ccccc4)nc3)CC2)cc1F | . | . | . | . | .
Cc1ccc(-c2cnc(-c3ccccc3C(=O)O)o2)cc1 | . | . | . | . | .
Cc1nc(NCCc2cnc[nH]2)c2oc3ccccc3c2n1 | . | . | . | . | 82
Cc1cccc(OCCCc2c(C)n[nH]c2C)c1 | -6 | . | . | . | .
CCCCSc1nc(O)c(Cc2ccccc2)c(=O)[nH]1 | . | . | . | . | .
O=C(CSc1nnc(NC(=O)c2ccc(F)cc2F)s1)NC1CCCC1 | . | . | . | . | .
O=C1CC(NS(=O)(=O)c2cccs2)CN1c1ccccc1 (centres undefined) | . | . | 18 | . | .
CCOCCCn1c(=N)c(C(=O)NCc2ccc3c(c2)OCO3)cc2c(=O)n3ccccc3nc21 | . | . | . | -5.9 | .
O=C(Nc1cccnc1Cl)c1ccc(=O)oc1 | . | . | . | . | .
CCn1c(N2CCN(C(=S)NC)CC2)nc2ccccc21 | . | . | . | . | 68
O=C(CN1CCSC1=NCc1ccccc1)c1ccccc1 | . | . | . | . | .
COc1ccc(C(CNC(=O)c2cccc(NS(=O)(=O)c3ccc(Br)cc3)c2)N(C)C)cc1 (centres undefined) | . | . | . | . | 154
COc1ccc(CSC2=NCCN2)cc1Cl | . | . | 10 | . | .
COP(=O)(OC)c1nc(-c2cccc3ccccc23)oc1N1CCCCC1 | . | . | . | . | .
CC(=O)c1ccc(N2CCN(CC(O)COC(c3ccccc3)c3ccccc3)CC2)cc1 (centres undefined) | . | . | 11 | . | .
CCOCCSC1=C(C#N)C(c2cccs2)C(C(C)=O)=C(C)N1 (centres undefined) | -6 | . | . | . | .
COc1ccc2c(c1)C(C)=CC(C)(C)N2S(=O)(=O)c1ccc(Br)cc1 | . | . | . | . | .
CS(=O)(=O)c1ccccc1-c1nnc(NC(=O)c2ccc(S(=O)(=O)N3CCCC3)cc2)o1 | . | . | . | . | .
Cc1nn(-c2nnc(NCc3ccccc3)nn2)c(C)c1Br | . | . | 17 | . | .
SMILES | TRPC4 inh | TRPC6 activator | TRPC4 potent | TRPC6 inh | TRPC4 act
CCCCN(CC)CCNC(=O)C1CCN(S(=O)(=O)c2cccc3nsnc23)CC1 | . | . | . | . | .
c1ccc(-c2ccc(-c3ccccn3)nn2)nc1 | . | . | . | -11.1 | .
COc1ccc(-c2nn(C)c3sc(C(=O)NCCN(C)C)cc23)cc1OC | . | . | . | . | .
CC(=O)C1CCCN(C(=O)c2ccc3nc(Cc4cccc(Cl)c4)oc3c2)C1 (centres undefined) | . | . | . | . | .
Cc1ccc(Cl)cc1NC(=S)N1CCCCCC1 | . | . | . | . | .
CCCOc1ccc(CSC2=NCCN2)cc1[N+](=O)[O-] | . | . | 12 | . | .
O=c1c2cc(Cl)ccc2nc(-c2ccc([N+](=O)[O-])cc2)n1O | . | . | . | . | 45
CCCc1nc2oc3c(NCCN(C)C)ncnc3c2c2c1CCCC2 | -6 | . | . | . | .
Cc1ccc(-n2cc(CNCCc3ncc(C)[nH]3)c(-c3ccc(F)cc3)n2)cc1 | . | . | . | . | 133
Cc1ccc(Nc2nc3ccccc3[nH]2)nc1 | . | . | . | . | 108
O=[N+]([O-])c1cccc(S(=O)(=O)NCc2ccncc2)c1 | . | . | . | . | .
O=C1CC2(CCN(C(=O)C(=O)c3c[nH]c4ccccc34)CC2)Oc2ccccc21 | . | . | . | . | .
O=C(NCc1ccccc1)C1=C[C@H](c2ccc3c(c2)OCO3)C[C@H](OCc2ccc(CO)cc2)O1 | -6 | . | . | . | 211
Clc1cc(/C=N\NC2=NCCN2)cc(Cl)n1 | . | . | 18 | . | .
Cc1ccc2c(c1)N(C(=O)CCC(=O)Nc1ccccc1Cl)CC(C)O2 (centres undefined) | -8 | . | . | . | .
C=CCc1cc(C)ccc1OCCn1ccnc1 | . | . | . | . | .
O=c1[nH]ncc(NCCc2ccccc2)c1Cl | . | . | . | . | .
CN(C)CCCN(C(=O)CCc1ccccc1)c1nc2ccc(Br)cc2s1 | . | . | . | . | .
COc1ccccc1NC(=O)CSc1nnnn1-c1ccccc1F | . | . | . | . | 73
COc1ccc(C(CNC(=O)CCOc2ccccc2)N(C)C)cc1 (centres undefined) | . | . | . | . | 154
O=C(Nc1ccc2c(c1)CCC2)c1cnc(Cl)c(Cl)c1 | . | . | . | . | .
CCCOc1ncnc2c1[nH]c1ccccc12 | . | . | . | . | .
O=c1[nH][nH]c(-c2ccccc2)c1C=Nc1ccc(Cl)cc1 | . | . | 84 | . | .
CC(C)CCNC(=O)C1CCN(S(=O)(=O)c2ccc(-n3cnnn3)cc2)CC1 | . | . | . | . | .
CCOc1ccc(NC(=O)CN(C)C(=O)c2ccccc2-n2cnnn2)cc1OCC | . | . | . | . | .
COc1ccc(OC)c(-c2cc(C3CCN(c4cc(Cl)nc(N)n4)CC3)[nH]n2)c1 | . | . | 12 | . | .
Cn1ncc(Br)c1C(=O)N1CCCCCC1 | . | . | . | . | .
Cc1ccc(O)c(NC(=S)NC(=O)Cc2ccc(Cl)cc2)c1 | . | . | 12 | . | .
CCOC(=O)c1c(NC(=O)C(C)Sc2nnc(C)c(=O)[nH]2)sc2c1CCCC2 (centres undefined) | -6 | . | . | . | .
